# Experimental data published in ChEMBL document CHEMBL1134770, “Novel, potent, and selective phosphodiesterase 5 inhibitors: synthesis and biological activities of a series of 4-aryl-1-isoquinolinone derivatives” (J Med Chem, 2001).
# Legend:
# [1] = target: T1, cGMP-dependent 3',5'-cyclic phosphodiesterase (Bos taurus, UniProt P14099); test: Inhibition of bovine adrenal gland Phosphodiesterase 2 (PDE2)
# T1 sequence (P14099 whole entry): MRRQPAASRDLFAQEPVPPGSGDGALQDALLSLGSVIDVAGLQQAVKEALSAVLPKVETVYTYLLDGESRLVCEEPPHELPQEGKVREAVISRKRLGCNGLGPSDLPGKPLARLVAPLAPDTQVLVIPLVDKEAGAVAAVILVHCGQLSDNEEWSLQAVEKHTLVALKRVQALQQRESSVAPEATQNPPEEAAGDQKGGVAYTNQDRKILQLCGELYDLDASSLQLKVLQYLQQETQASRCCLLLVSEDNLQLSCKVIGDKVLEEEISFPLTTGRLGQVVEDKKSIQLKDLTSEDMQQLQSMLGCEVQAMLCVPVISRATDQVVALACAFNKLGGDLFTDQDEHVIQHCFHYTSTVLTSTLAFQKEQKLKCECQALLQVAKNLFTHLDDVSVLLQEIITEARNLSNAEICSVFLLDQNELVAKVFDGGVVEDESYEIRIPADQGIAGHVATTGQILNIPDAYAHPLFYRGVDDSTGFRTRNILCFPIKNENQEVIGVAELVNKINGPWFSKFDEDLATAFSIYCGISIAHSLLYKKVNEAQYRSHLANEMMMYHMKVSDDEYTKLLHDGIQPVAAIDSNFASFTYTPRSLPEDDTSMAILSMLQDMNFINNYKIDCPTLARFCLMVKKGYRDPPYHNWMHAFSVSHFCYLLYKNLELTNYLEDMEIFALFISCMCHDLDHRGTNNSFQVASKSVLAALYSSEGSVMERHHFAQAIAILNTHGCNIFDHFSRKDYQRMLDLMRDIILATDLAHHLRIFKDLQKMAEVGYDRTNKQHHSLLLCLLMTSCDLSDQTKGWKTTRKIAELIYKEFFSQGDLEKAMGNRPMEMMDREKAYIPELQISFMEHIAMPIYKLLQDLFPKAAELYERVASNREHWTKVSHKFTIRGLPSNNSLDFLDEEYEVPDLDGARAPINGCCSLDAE
# Outline: (§1)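 Boiled, then snake-venom nucleotidase for 30 min at 37 °C, methanol stop, Dowex separation, scintillation counting. IC50 from log concentration-inhibition curve (≥4 points), mean of ≥2 duplicate experiments.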
# [2] = target: cGMP-specific 3',5'-cyclic phosphodiesterase (Canis lupus familiaris, UniProt O77746); test: Inhibitory activity against canine lung Phosphodiesterase 5 (PDE5); outline: as §1
# [3] = target: Phosphodiesterase 3 (Canis familiaris); test: Inhibitory activity against canine heart Phosphodiesterase 3 (PDE3)
# [4] = target: Phosphodiesterase 1 (Rattus norvegicus, UniProt Q63421+Q9EPR9+Q01066); test: Inhibitory activity against rat heart Phosphodiesterase 1(PDE1); assay type: protein assay
# [5] = Relaxant effect on isolated rabbit corpus cavernosum; assay type: functional, tissue-based, Oryctolagus cuniculus; conditions: target entry is the homologue from another species
# [6] = target: Phosphodiesterase 4 (Canis familiaris); test: Inhibition of canine lung Phosphodiesterase 4 (PDE4)
SMILES,IC50 [1] [µM],IC50 [2] [µM],IC50 [3] [µM],IC50 [4] [µM],EC30 [5] [µM],IC50 [6] [µM]
CCCc1nn(C)c2c(=O)[nH]c(-c3cc(S(=O)(=O)N4CCN(C)CC4)ccc3OCC)nc12,> 10,,,,,
CNc1ccc(-n2c(C(=O)OC)c(-c3cc(OC)c(OC)c(OC)c3)c3cc(OC)c(OC)cc3c2=O)cc1,,> 10,> 10,> 10,,
COC(=O)c1c(-c2cc(OC)c(OC)c(OC)c2)c2cc(OC)c(OC)cc2c(=O)n1Cc1ccccc1,,0.38,> 10,3.1,,
COC(=O)c1c(-c2cc(OC)c(OC)c(OC)c2)c2cc(OC)c(OC)cc2c(=O)n1N1CCOCC1,,0.026,> 10,> 10,,
COC(=O)c1nc(O)c2cc(OC)c(OC)cc2c1-c1cc(OC)c(OC)c(OC)c1,,0.9,> 10,> 10,,
COC(=O)c1c(-c2cc(OC)c(O)c(OC)c2)c2ccc(OCc3ccccn3)cc2c(=O)n1-c1ccc(N)cc1,,0.014,> 10,2.6,,
COC(=O)c1c(-c2cc(OC)c(OC)c(OC)c2)c2cc(OC)c(OC)cc2c(=O)n1C1CCCC1,,0.58,> 10,> 10,,
COC(=O)c1c(-c2cc(OC)c(Br)c(OC)c2)c2ccc(OCc3ccccn3)cc2c(=O)n1-c1ccc(N)cc1.Cl.Cl,2.8,0.00022,8.4,0.46,0.044,0.75
COC(=O)c1c(-c2cc(OC)c(OC)c(OC)c2)c2cc(OC)ccc2c(=O)n1-c1ccc(N)cc1.Cl,,0.097,> 10,3.9,,
COc1cc(-c2c(C(=O)N(C)C)n(-c3ccc(N)cc3)c(=O)c3cc(OCc4ccccn4)ccc23)cc(OC)c1OC.Cl.Cl,,2.1,> 10,> 10,,
COC(=O)c1c(-c2cc(OC)c(OC)c(OC)c2)c2cc(OC)c(OC)cc2c(=O)n1-c1cccc(N)c1.Cl,,0.25,> 10,> 10,,
COC(=O)c1c(-c2cc(OC)c(OC)c(OC)c2)c2cc(OC)c(OC)cc2c(=O)n1-c1ccc(N(C)C)cc1.Cl,,> 10,> 10,> 10,,
COC(=O)c1c(-c2cc(OC)c(OC)c(OC)c2)c2ccc(OCc3ccccc3)cc2c(=O)n1-c1ccc(N)cc1.Cl,> 10,0.0012,> 10,2.1,0.13,6.1
COC(=O)c1c(-c2cc(OC)c(C)c(OC)c2)c2ccc(OCc3ccccn3)cc2c(=O)n1-c1ccc(N)cc1.Cl.Cl,3.5,0.00039,> 10,1.1,0.037,1.7
CCOC(=O)c1c(-c2cc(OC)c(OC)c(OC)c2)c2ccc(OCc3ccccn3)cc2c(=O)n1-c1ccc(N)cc1.Cl.Cl,,0.018,> 10,0.55,,
COC(=O)c1c(-c2cc(O)c(OC)c(OC)c2)c2ccc(OCc3ccccn3)cc2c(=O)n1-c1ccc(N)cc1.Cl.Cl,,0.0085,,> 10,,
COc1cc(-c2c(C(N)=O)n(-c3ccc(N)cc3)c(=O)c3cc(OCc4ccccn4)ccc23)cc(OC)c1OC.Cl.Cl,,0.49,> 10,> 10,,

SMILES,IC50 [1] [µM],IC50 [2] [µM],IC50 [3] [µM],IC50 [4] [µM],EC30 [5] [µM],IC50 [6] [µM]
COC(=O)c1c(-c2cc(OC)c(OC)c(OC)c2)c2ccc(OC)cc2c(=O)n1-c1ccc(N)cc1.Cl,,0.02,> 10,1,,
COc1cc(-c2c(C(=O)O)n(-c3ccc(N)cc3)c(=O)c3cc(OCc4ccccn4)ccc23)cc(OC)c1OC.Cl.Cl,,1.9,> 10,> 10,,
COC(=O)c1c(-c2cc(OC)c(OC)c(OC)c2)c2ccc(OCc3cccnc3)cc2c(=O)n1-c1ccc(N)cc1.Cl.Cl,> 10,0.0011,> 10,3.9,0.0095,3.6
COC(=O)c1c(-c2cc(OC)c(OC)c(OC)c2)c2cc(OC)c(OC)cc2c(=O)n1-c1ccc(N)cc1.Cl,,0.021,4.4,> 10,,
CCOc1cc2c(-c3cc(OC)c(OC)c(OC)c3)c(C(=O)OC)n(-c3ccc(N)cc3)c(=O)c2cc1OCC.Cl,,0.027,> 10,> 10,,
CNC(=O)c1c(-c2cc(OC)c(OC)c(OC)c2)c2ccc(OCc3ccccn3)cc2c(=O)n1-c1ccc(N)cc1.Cl.Cl,,0.22,> 10,> 10,,
COC(=O)c1c(-c2cc(OC)c(OC)c(OC)c2)c2ccc(OCc3ccccn3)cc2c(=O)n1-c1ccc(N)cc1.Cl.Cl,> 10,0.001,,1.3,0.0079,
COC(=O)c1c(-c2cc(OC)c(OC)c(OC)c2)c2ccc(OCc3ccncc3)cc2c(=O)n1-c1ccc(N)cc1.Cl.Cl,> 10,0.0031,> 10,9.5,0.012,7
COC(=O)c1c(-c2cc(OC)c(OC)c(OC)c2)c2cc(OC)c(OC)cc2c(=O)n1-c1ccccc1,,0.03,> 10,> 10,,
COC(=O)c1c(-c2cc(OC)c(OC)c(OC)c2)c2cc(OC)c(OC)cc2c(=O)n1-c1ccc(Cl)cc1,,0.17,> 10,> 10,,
COC(=O)c1c(-c2cc(OC)c(OC)c(OC)c2)c2cc(OC)c(OC)cc2c(=O)n1-c1ccc(OC)cc1,,> 10,,> 10,,
COC(=O)c1c(-c2cc(OC)c(OC)c(OC)c2)c2cc(OC)c(OC)cc2c(=O)n1-c1ccc(O)cc1,,0.11,> 10,> 10,,
COC(=O)c1c(-c2cc(OC)c(OC)c(OC)c2)c2cc(OC)c(OC)cc2c(=O)n1C,,0.23,8.5,2.1,,
COC(=O)c1c(-c2cc(OC)c(OC)c(OC)c2)c2cc(OC)c(OC)cc2c(=O)n1C1CCCCC1,,0.23,> 10,> 10,,
COC(=O)c1c(-c2cc(OC)c(OC)c(OC)c2)c2cc(OC)c(OC)cc2c(=O)n1-c1ccc(NC(C)=O)cc1,,> 10,> 10,> 10,,
COC(=O)c1c(-c2cc(OC)c(OC)c(OC)c2)c2ccc(OCCc3ccccn3)cc2c(=O)n1-c1ccc(N)cc1,,0.005,> 10,> 10,,
COC(=O)c1c(-c2cc(OC)c(OC)c(OC)c2)c2cc(OC)c(OC)cc2c(=O)n1N1CCCCC1,,0.054,> 10,> 10,,
